Experimental data: ChEMBL document CHEMBL1125027, “Synthesis and cytotoxicity studies of 8-amino-6-methyl-2-beta-D-ribofuranosyl-1,2,3,5,6,7-hexaazaacenaphthyle ne (7-aza-TCN) and the corresponding 2'-deoxy- and arabinonucleoside analogues” (1990)

What was measured:
L1210 [1] = experiment: Growth rate of L1210 tumor cells at a concentration of 10 uM; format: functional, Mus musculus
Outline: (§1)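 Murine leukemia L1210 grown in static suspension in Fischer's medium with test compound for 3 days, counted daily. Growth rate = slope of log cell number vs time relative to control, computed as control doubling time (about 12 h) / treated doubling time, expressed as %. Values are single experiments unless footnoted as the average of three.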

HEp-2 [2] = experiment: Growth rate of H.Ep.2 tumor cells at a concentration of 10 uM; format: functional, Homo sapiens
Outline: (§2)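 Human epidermoid carcinoma H.Ep.2 monolayers kept in exponential growth in Eagle's basal medium (Hanks' salts) with 0.5 g/L NaHCO3 and 15% heat-inactivated calf serum. 2 × 10^4 cells seeded per flask; after 1 day, compound-containing medium added. Trypsin/EDTA harvest and counts of two flasks per group on days 1, 2 and 4. Growth rate = control doubling time (about 19 h) / treated doubling time, as % of control.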

L1210 [3] = experiment: Growth rate of L1210 tumor cells at a concentration of 100 uM; format: functional, Mus musculus; outline: as §1
HEp-2 [4] = experiment: Growth rate of H.Ep.2 tumor cells at a concentration of 100 uM; format: functional, Homo sapiens; outline: as §2
HEp-2 [5] = experiment: Growth rate of H.Ep.2 tumor cells at a concentration of 50 uM; format: functional, Homo sapiens; outline: as §2
L1210 [6] = experiment: Growth rate of L1210 tumor cells at a concentration of 50 uM; format: functional, Mus musculus; outline: as §1

| Structure (SMILES) | Growth rate (L1210 [3]) | Growth rate (HEp-2 [4]) | further results |
| --- | --- | --- | --- |
| CN1N=C(N)c2nn(C3O[C@H](CO)[C@@H](O)[C@H]3O)c3nc(NN)nc1c23 (stereo not given in full) | – | – | Growth rate (L1210 [1]): 86%; Growth rate (HEp-2 [2]): 88% |
| CN1N=C(N)c2nn(C3O[C@H](CO)[C@@H](O)[C@H]3O)c3ncnc1c23 (stereo not given in full) | 63% | 67% | – |
| CN1N=C(N)c2nn(C3O[C@H](CO)[C@@H](O)[C@@H]3O)c3ncnc1c23 (stereo not given in full) | – | – | Growth rate (HEp-2 [5]): 62%; Growth rate (L1210 [6]): 75% |
| CN1N=C(N)c2nn([C@H]3C[C@H](O)[C@@H](CO)O3)c3ncnc1c23 | 83% | 100% | – |
| CSc1nc2c3c(nn(C4O[C@H](CO)[C@@H](O)[C@H]4O)c3n1)C(N)=NN2C (stereo not given in full) | 81% | – | – |
| CN1N=C(N)c2nn(C3O[C@H](CO)[C@@H](O)[C@H]3O)c3nc(S(C)(=O)=O)nc1c23 (stereo not given in full) | 86% | – | – |
